Data published in article PMC5680101 (The journal of physical chemistry. B, 2017).

How the values were obtained:
OmpG = OmpG (Escherichia coli, UniProt P76045, D245C); assay: biochemical; format: binding, E. coli; details: for p (Hill coefficient): four-parameter Hill fit; for p (Hill coefficient) / Kd: pH 7.4, 24°C; for rmax: maximum anisotropy at detergent concentrations above the CMC; for Rh max: maximum hydrodynamic radius of the proteomicelle; for Kd: read-out: Kd (apparent dissociation constant), midpoint of dose-dependent dissociation phase; for Dr slow: rotational diffusion coefficient under solvation conditions
Chain of OmpG (P76045 22-301 D245C): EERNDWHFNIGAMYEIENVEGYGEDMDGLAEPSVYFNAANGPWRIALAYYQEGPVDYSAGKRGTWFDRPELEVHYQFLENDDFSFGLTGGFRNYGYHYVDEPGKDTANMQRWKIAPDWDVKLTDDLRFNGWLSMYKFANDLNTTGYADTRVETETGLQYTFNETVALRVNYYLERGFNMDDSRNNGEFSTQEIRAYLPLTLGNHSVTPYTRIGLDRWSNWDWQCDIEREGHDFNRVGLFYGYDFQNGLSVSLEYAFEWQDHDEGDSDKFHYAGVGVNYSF

FhuA ΔC/Δ5L_25N = FhuA ΔC/Δ5L_25N (Escherichia coli, UniProt P06971); format: binding, E. coli; details: for rmax: maximum anisotropy at detergent concentrations above the CMC; for rmax / rmin: pH 7.4; for rmin: minimum anisotropy, extrapolated for the lowest detergent concentration; for Dr fast: rotational diffusion coefficient under desolvation conditions; for Dr slow: rotational diffusion coefficient under solvation conditions
Chain of FhuA ΔC/Δ5L_25N (P06971 194-747, stated change not applied): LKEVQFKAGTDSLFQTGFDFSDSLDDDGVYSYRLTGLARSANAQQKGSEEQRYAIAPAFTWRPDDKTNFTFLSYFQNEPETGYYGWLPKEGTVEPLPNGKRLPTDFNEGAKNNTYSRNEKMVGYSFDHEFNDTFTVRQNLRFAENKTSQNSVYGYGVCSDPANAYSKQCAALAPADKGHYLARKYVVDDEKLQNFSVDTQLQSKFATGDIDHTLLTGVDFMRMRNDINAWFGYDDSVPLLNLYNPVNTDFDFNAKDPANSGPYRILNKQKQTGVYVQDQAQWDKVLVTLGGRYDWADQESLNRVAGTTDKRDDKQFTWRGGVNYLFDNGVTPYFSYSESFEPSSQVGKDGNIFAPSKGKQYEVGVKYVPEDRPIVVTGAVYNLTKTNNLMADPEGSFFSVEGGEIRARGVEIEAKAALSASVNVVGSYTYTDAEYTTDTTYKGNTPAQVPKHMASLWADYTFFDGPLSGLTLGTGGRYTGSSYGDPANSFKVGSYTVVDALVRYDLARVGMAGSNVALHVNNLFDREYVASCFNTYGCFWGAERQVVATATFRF

FhuA ΔC/Δ5L = FhuA ΔC/Δ5L (Escherichia coli, UniProt P06971, DEL561-566/INS560[…], form not given); format: binding, E. coli; details: for q (slope factor or transition steepness): calculated at the midpoint of the dissociation phase; for ΔRh: decrease in hydrodynamic radius as a result of detergent desolvation; for p (Hill coefficient): four-parameter Hill fit; for p (Hill coefficient) / rmax / rmin / Kd: 200 mM NaCl, 50 mM HEPES; for p (Hill coefficient) / Kd: pH 7.4, 24°C; for rmax: maximum anisotropy at detergent concentrations above the CMC; for rmax / rmin: pH 7.4; for Rh max: maximum hydrodynamic radius of the proteomicelle; for rmin: minimum anisotropy, extrapolated for the lowest detergent concentration; for Kd: read-out: Kd (apparent dissociation constant), midpoint of dose-dependent dissociation phase; for Dr fast: rotational diffusion coefficient under desolvation conditions; for ΔG: ΔG = RT ln Kd
Chain of FhuA ΔC/Δ5L (P06971 194-747, stated change not applied): as above

FhuA ΔC/Δ7L_30N = FhuA ΔC/Δ7L_30N (Escherichia coli, UniProt P06971); format: binding, E. coli; details: for rmax: maximum anisotropy at detergent concentrations above the CMC; for rmax / rmin: pH 7.4; for rmin: minimum anisotropy, extrapolated for the lowest detergent concentration; for Dr fast: rotational diffusion coefficient under desolvation conditions; for Dr slow: rotational diffusion coefficient under solvation conditions
Chain of FhuA ΔC/Δ7L_30N (P06971 194-747, stated change not applied): as above

SELENOK U92C = target: T1, SELENOK U92C (Homo sapiens, UniProt Q9Y6D0, U92C); assay: steady-state FP anisotropy, DDM desolvation of SELENOK U92C; format: binding; details: solubilized in 1.3 mM DDM
T1 sequence (Q9Y6D0 2-94 U92C): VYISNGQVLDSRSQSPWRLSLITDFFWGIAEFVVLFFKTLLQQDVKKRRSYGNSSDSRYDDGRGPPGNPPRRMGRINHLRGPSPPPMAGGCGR
Outline: (§1)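 Human proteins expressed as MBP fusions and purified in 1.3 mM DDM, which was the starting detergent concentration. Each was labelled with Texas Red C2 maleimide on its single accessible cysteine (C92 in SELENOK, C174 in SELENOS). Samples were diluted in wells with DDM buffers to 200 nM protein in 200 mM NaCl, 50 mM HEPES pH 7.4, 24°C. FP read at […] after 15 min equilibration; 24 h endpoints at 4°C. rmin extrapolated to lowest DDM.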

SELENOS U188S = target: T2, SELENOS U188S (Homo sapiens, UniProt Q9BQE4); assay: steady-state FP anisotropy, DDM desolvation of SELENOS U188S; format: binding; details: solubilized in 1.3 mM DDM
T2 sequence (Q9BQE4 with tags, fused parts or gaps): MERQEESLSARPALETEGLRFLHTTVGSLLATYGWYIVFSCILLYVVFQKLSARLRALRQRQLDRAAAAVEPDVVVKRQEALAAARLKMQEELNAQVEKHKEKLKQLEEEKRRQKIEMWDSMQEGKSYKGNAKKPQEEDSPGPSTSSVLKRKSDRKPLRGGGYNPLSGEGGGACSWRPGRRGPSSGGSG
Outline: as §1

[1] = in water; ref Anatrace, [29], [63]; cited from earlier work
α-helical proteins = assay: FP anisotropy, DDM proteomicelles of the α-helical proteins; format: binding, Homo sapiens; details: 200 mM NaCl, 50 mM HEPES, pH 7.4, 24°C
Outline: as §1

[2] = 200 mM NaCl, 50 mM HEPES, pH 7.4
[3] = calculated at the midpoint of the dissociation phase
[4] = decrease in hydrodynamic radius as a result of detergent desolvation
[5] = four-parameter Hill fit, 200 mM NaCl, 50 mM HEPES, pH 7.4, 24°C
[6] = maximum hydrodynamic radius of the proteomicelle
[7] = read-out: Kd (apparent dissociation constant), midpoint of dose-dependent dissociation phase, 200 mM NaCl, 50 mM HEPES, pH 7.4, 24°C

Row | SMILES | p (Hill coefficient) (OmpG; 200 mM NaCl, 50 mM HEPES) | rmax (OmpG; [2]) | Rh max (OmpG) | Kd (OmpG; 200 mM NaCl, 50 mM HEPES) | Dr slow (OmpG) | rmax (FhuA ΔC/Δ5L_25N; 200 mM NaCl, 50 mM HEPES) | rmin (FhuA ΔC/Δ5L_25N; 200 mM NaCl, 50 mM HEPES) | Dr fast (FhuA ΔC/Δ5L_25N) | Dr slow (FhuA ΔC/Δ5L_25N) | q (slope factor or transition steepness) (FhuA ΔC/Δ5L) | ΔRh (FhuA ΔC/Δ5L) | p (Hill coefficient) (FhuA ΔC/Δ5L) | rmax (FhuA ΔC/Δ5L) | Rh max (FhuA ΔC/Δ5L) | rmin (FhuA ΔC/Δ5L) | Kd (FhuA ΔC/Δ5L) | Dr fast (FhuA ΔC/Δ5L) | ΔG (FhuA ΔC/Δ5L) | rmax (FhuA ΔC/Δ7L_30N; 200 mM NaCl, 50 mM HEPES) | rmin (FhuA ΔC/Δ7L_30N; 200 mM NaCl, 50 mM HEPES) | further results
1 | C[C@H](CCC(=O)NCCC[N+](C)(C)CCCS(=O)(=O)[O-])[C@H]1CC[C@H]2[C@@H]3[C@H](O)C[C@@H]4C[C@H](O)CC[C@]4(C)[C@H]3C[C@H](O)[C@]12C [CHAPS] | ~1.6 | 0.318 ± 0.002 | 2.5 nm | < 0.6 mM | 1.0 ± 0.1 10^7 s^−1 | ~0.17 | ~0.15 | ~6.6 10^7 s^−1 | ~5.2 10^7 s^−1 | 0.015 mM⁻¹ | 0.77 ± 0.18 nm | 1.7 ± 0.6 | 0.292 ± 0.004 | 2.2 nm | 0.172 ± 0.048 | 3.3 ± 1.8 mM | 1.5 ± 0.1 10^7 s^−1 | -3.4 ± 0.5 kcal/mol | ~0.17 | ~0.16 | Dr fast (FhuA ΔC/Δ7L_30N): ~6.0 10^7 s^−1; Dr slow (FhuA ΔC/Δ7L_30N): ~5.2 10^7 s^−1
2 | OC[C@H]1O[C@H](O[C@H]2[C@H](O)[C@@H](O)[C@H](OCCCCC3CCCCC3)O[C@@H]2CO)[C@H](O)[C@@H](O)[C@@H]1O [CYMAL-4, 4-cyclohexyl-1-Butyl-β-D-maltoside] | 6.7 ± 0.1 | 0.326 ± 0.001 | 2.6 nm | 4.6 ± 0.1 mM | 0.90 ± 0.01 10^7 s^−1 | 0.341 ± 0.001 | 0.166 ± 0.001 | 5.6 ± 0.1 10^7 s^−1 | 0.69 ± 0.01 10^7 s^−1 | 0.38 mM⁻¹ | 1.7 ± 0.1 nm | 3.7 ± 0.1 | 0.367 ± 0.001 | 3.6 nm | 0.242 ± 0.001 | 5.3 ± 0.1 mM | 2.6 ± 0.1 10^7 s^−1 | -3.1 ± 0.1 kcal/mol | 0.345 ± 0.004 | 0.168 ± 0.025 | q (slope factor or transition steepness) (OmpG; [3]): 0.25 mM⁻¹; ΔRh (OmpG; [4]): 1.2 ± 0.1 nm; rmin (OmpG; minimum anisotropy, extrapolated for the lowest detergent concentration, 200 mM NaCl, 50 mM HEPES, pH 7.4): 0.163 ± 0.001; Dr fast (OmpG; rotational diffusion coefficient under desolvation conditions): 5.8 ± 0.1 10^7 s^−1; ΔG (OmpG; ΔG = RT ln Kd): -3.2 ± 0.1 kcal/mol; q (slope factor or transition steepness) (FhuA ΔC/Δ5L_25N; [3]): 0.28 mM⁻¹; ΔRh (FhuA ΔC/Δ5L_25N; [4]): 1.4 ± 0.1 nm; p (Hill coefficient) (FhuA ΔC/Δ5L_25N; [5]): 5.2 ± 0.3; Rh max (FhuA ΔC/Δ5L_25N; [6]): 2.9 nm; Kd (FhuA ΔC/Δ5L_25N; [7]): 5.7 ± 0.1 mM; ΔG (FhuA ΔC/Δ5L_25N; ΔG = RT ln Kd): -3.1 ± 0.1 kcal/mol; Dr slow (FhuA ΔC/Δ5L; rotational diffusion coefficient under solvation conditions): 0.36 ± 0.01 10^7 s^−1; q (slope factor or transition steepness) (FhuA ΔC/Δ7L_30N; [3]): 0.17 mM⁻¹; ΔRh (FhuA ΔC/Δ7L_30N; [4]): 1.5 ± 0.2 nm; p (Hill coefficient) (FhuA ΔC/Δ7L_30N; [5]): 2.3 ± 0.9; Rh max (FhuA ΔC/Δ7L_30N; [6]): 2.9 nm; Kd (FhuA ΔC/Δ7L_30N; [7]): 4.5 ± 1.1 mM; Dr fast (FhuA ΔC/Δ7L_30N): 5.5 ± 1.2 10^7 s^−1; Dr slow (FhuA ΔC/Δ7L_30N): 0.63 ± 0.05 10^7 s^−1; ΔG (FhuA ΔC/Δ7L_30N; ΔG = RT ln Kd): -3.2 ± 0.1 kcal/mol
3 | CCCCCCCCCCCCO[C@@H]1O[C@H](CO)[C@@H](O[C@H]2O[C@H](CO)[C@@H](O)[C@H](O)[C@H]2O)[C@H](O)[C@H]1O [DDM, n-dodecyl-β-D-maltoside] |  |  |  |  |  |  |  |  |  |  |  |  |  |  |  |  |  |  |  |  | rotational diffusion coefficient, Dr fast (SELENOK U92C): ~ 1.3×10^8 s^−1; rmin (SELENOK U92C; 200 nM protein): 0.095 ± 0.002; rotational diffusion coefficient, Dr fast (SELENOS U188S): ~ 1.1×10^8 s^−1; rmin (SELENOS U188S; 200 nM protein): 0.103 ± 0.002; Aggregation number, Nagg [1]: ~78–149; apparent Kd relative to the CMC (α-helical proteins): greater than the CMC
